Screening results from PubChem BioAssay.
A selection: hits, their analogues and other compounds. The true share with any hit is near 0.72%.
mIAP block: mouse IAP inhibition; 0.2% of 330,000 active; inhibition, % at 10 µM; purified mouse IAP, CDP-Star luminescence, 30 min;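 active = inhibition of at least 40% at 10 µM in the primary screen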;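 note: plate controls were DMSO with enzyme for no effect and no enzyme wells for full effect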
bIAP inhibitor: intestinal alkaline phosphatase (bovine) inhibition; purified bovine IAP, CDP-star luminescence, 30 min; inhibition, % at 20 µM; 190,000 tested, under 10 active; AID 1019;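 active = over 50% inhibition of intestinal alkaline phosphatase at 20 µM in the single-dose screen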
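System: purified bovine intestinal alkaline phosphatase (IAP) enzyme; Input: IAP diluted 1/65,000,000 in the well; Measured by: CDP-star luminescence signal; Compound dosing: 20 µM single dose; Incubation: 30 min reaction at room temperature.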
hIAP inh: human IAP inhibition | inhibition, % at 10 µM | 0.12% of 330,000 active | purified IAP, CDP-Star luminescence, 30 min | P09923;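 active = inhibition reaching a set limit with compound at 10 µM in the primary screen, cut at about 35% in these data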;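 note: plate controls were DMSO wells with enzyme for no effect and no-enzyme buffer wells for full effect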
Target sequence (P09923 whole entry, looked up): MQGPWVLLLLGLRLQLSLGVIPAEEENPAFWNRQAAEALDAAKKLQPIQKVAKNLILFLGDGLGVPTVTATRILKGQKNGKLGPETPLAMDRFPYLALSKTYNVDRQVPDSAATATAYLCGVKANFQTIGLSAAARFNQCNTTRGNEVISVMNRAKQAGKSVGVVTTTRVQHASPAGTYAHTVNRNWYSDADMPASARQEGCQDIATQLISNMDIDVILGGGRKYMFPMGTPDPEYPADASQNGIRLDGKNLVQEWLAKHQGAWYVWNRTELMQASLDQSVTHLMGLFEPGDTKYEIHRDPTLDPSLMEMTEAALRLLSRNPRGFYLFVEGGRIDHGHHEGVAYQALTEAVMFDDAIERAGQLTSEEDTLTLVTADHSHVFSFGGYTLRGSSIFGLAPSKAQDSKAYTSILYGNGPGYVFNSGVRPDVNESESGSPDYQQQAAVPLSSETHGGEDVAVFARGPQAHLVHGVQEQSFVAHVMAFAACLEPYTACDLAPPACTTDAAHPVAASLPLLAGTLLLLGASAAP
mIAP activ: increases mouse intestinal alkaline phosphatase activity; muIAP, CDP-Star luminescence, 30 min; active compounds read high; 1 = vehicle-only enzyme signal, 0 = enzyme-free wells; activation factor at 10 µM; 0.24% of 330,000 active; AID 2805;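 active = activation factor of at least 2 at 20 µM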
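System: Mouse IAP enzyme | Also added: CDP-Star substrate | Dosing: Compounds dispensed in DMSO | Schedule: 30 min enzyme-substrate-compound incubation at room temperature | Technique: Chemiluminescence readout | Control set: DMSO-only wells and no-enzyme negative control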
bIAP act: increases bovine intestinal alkaline phosphatase activity. AID 1016. purified bovine IAP, CDP-star luminescence, 30 min; active compounds read high; fold of DMSO-control signal, blank-subtracted. 0.17% of 200,000 active. activation factor at 20 µM;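 active = activation factor of 2 or more at 20 µM, a signal rise over negative controls twice the positive control's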
hIAP activ: human IAP activation; purified human IAP, CDP-Star luminescence, 30 min; active compounds read high; 1 = vehicle-only enzyme, 0 = enzyme-free background; activation factor at 10 µM; 0.16% of 330,000 active; AID 2524;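 active = activation factor of the enzyme at least 2-fold when tested at 20 µM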
The depositor's hits bear a star; i = inactive; . = no result given.

SMILES	mIAP block	bIAP inhibitor	hIAP inh	mIAP activ	bIAP act	hIAP activ
Cc1ccc(NP(=O)(Nc2ccc(C)cc2)Nc2ccc(C)cc2)cc1	-146	-22	-25	2.5*	1.2	1.3
CCCn1c(N)c(C(c2ccc(OC)cc2)N2CCN(c3ccccc3)CC2)c(=O)[nH]c1=O (configuration not stated)	-38	-156	-25	1.4	2.6*	1.3
CCNc1nc(NCC)nc(Oc2ccc(OCc3ccccc3)nn2)n1	2	10	8	0.98	0.9	0.92
CCCOC(=O)c1ccc(NC(=O)Oc2ccccc2)cc1	-4	-157	15	1	2.6*	0.85
Nc1ccc(C(=O)OCC(=O)N2c3ccccc3Sc3ccccc32)cc1[N+](=O)[O-]	.	-2	.	.	1	.
Cn1c(CNC(=O)CNC(=O)c2cccc(F)c2)cc(=O)n(C)c1=O	-3	.	3	1	.	0.97
CCCOc1ccc(C(=O)CCC(=O)NNC(=O)Cn2nc(C)cc2C)cc1	10	.	-20	0.9	.	1.2
CCc1cc(Cn2nc(-c3ccccc3)cc2C(=O)NCc2cccs2)on1	-258	.	-5	3.6*	.	1
CCCCSCCCNC(=O)Nc1ccc(CC)cc1	-146	49	-7	2.5*	0.5	1.1
FC(F)Sc1ccc(NC(=S)NC2CCCC2)cc1	-156	16	-17	2.6*	0.8	1.2
Cc1cccc(-c2nc(NCCCN3CCOCC3)c3ccccc3n2)c1	5	3	-11	0.95	1	1.1
CCc1ccc(C(O)(CNCc2ccccc2)c2ccccc2)cc1 (configuration not stated)	1	.	-9	0.99	.	1.1
CSc1nnc(-c2ccco2)c(-c2ccco2)n1	46*	14	4	0.55	0.9	0.96
CC1(C)CC(c2nc(-c3ccc([N+](=O)[O-])cc3)cs2)CCO1 (configuration not stated)	1	0	-8	0.99	1	1.1
C=C(C)[C@@H]1CC[C@]2(C(=O)O)CC[C@]3(C)C(CCC4[C@@]5(C)CC[C@H](O)C(C)(C)C5CC[C@]43C)C12 (some centres not stated)	47*	.	-28	0.53	.	1.3
CC(C)C[C@@]12C(=O)N(c3cccc(Br)c3)C(=O)N1[C@H](c1ccc(Cl)cc1)[C@@H]1C(=O)N(C3CCCCC3)C(=O)[C@@H]12	46*	.	16	0.54	.	0.84
Cc1ccc(NC(=O)CSc2nc3ccccc3c(=O)n2CCCN2CCCCC2)cc1Cl	-46	-162	-33	1.5	2.6*	1.3
NC1=NC2(CCC(c3ccccc3)CC2)n2c(nc3ccccc32)N1 (configuration not stated)	-56	-192	-43	1.6	2.9*	1.4
Cc1ccc(NC(=O)CN2C(=O)NC(C)(CC(C)C)C2=O)cc1F (configuration not stated)	-6	.	-16	1.1	.	1.2
COc1ccc(/C(C)=N/Nc2ccc(C(=O)O)cc2)cc1OC	5	5	-107	0.95	0.9	2.1*
Cc1cc(C)c(O)c(-c2cc(C(=O)NCCc3ccc(S(N)(=O)=O)cc3)[nH]n2)c1	25	.	-72	0.75	.	1.7
COc1ccc(C2Nc3ccc4ccccc4c3-c3c2c(=O)oc2ccccc32)cc1 (configuration not stated)	-8	-248	-14	1.1	3.5*	1.1
N/C(=N\OC(=O)c1ccc([N+](=O)[O-])cc1)c1cccnc1	-4	6	2	1	0.9	0.98
Cc1cccc(NC(=S)NCC(C)CSc2ccc(Cl)cc2)c1 (configuration not stated)	-225	35	-38	3.2*	0.7	1.4
Oc1ccc(-c2csc(-c3ccccc3)n2)cc1O	16	8	10	0.84	0.9	0.9
SMILES	mIAP block	bIAP inhibitor	hIAP inh	mIAP activ	bIAP act	hIAP activ
COc1ccc(NC(=O)NC2(C)CCS(=O)(=O)C2)cc1 (configuration not stated)	-8	.	-2	1.1	.	1
Cc1ccc2cc(/C=N/NC(=O)c3ccccc3O)c(Cl)nc2c1	15	-107	12	0.85	2.1*	0.88
Cc1ccc(NC(=S)NCCC2=CCCCC2)cc1	-27	12	-6	1.3	0.9	1.1
COc1ccccc1NC(=S)NCc1ccccc1	3	.	-5	0.97	.	1.1
Cc1ccccc1N1CCN(C2CCCN(C(=O)c3snnc3C)C2)CC1 (configuration not stated)	3	.	-31	0.97	.	1.3
Cc1ccc(S(=O)(=O)N2CCN(CC(=O)NC3CCCc4ccccc43)CC2)c(C)c1 (configuration not stated)	-27	i	-3	1.3	56*	1
COC(=O)c1cc(-c2ccccc2)n[nH]1	-2	5	-3	1	1	1
C/C(=N\NC(=O)c1ccc(Cn2cc(Br)cn2)o1)c1ccc(NC(=O)c2ccoc2C)cc1	9	.	0	0.91	.	1
C[C@@H]1COC(=O)[C@H](CC(=O)OC(C)(C)C)C/C=C\C[C@@H](CC(=O)N(CCO)Cc2ccccc2)C(=O)N1	-11	.	-23	1.1	.	1.2
Cc1noc(C)c1COC(=O)c1ccc(-c2nc3ccccc3s2)s1	42*	2	-2	0.58	1	1
Cc1ccc(C(=O)NCC(=O)Nc2ccc(S(=O)(=O)Nc3cc(C)nc(C)n3)cc2)cc1	-9	.	-11	1.1	.	1.1
O=C(NC1CCN(Cc2ccc(Cl)cc2)CC1)c1cn(-c2ccccc2)nc1-c1cccnc1	-127	.	3	2.3*	.	0.97
Cc1ccc(CN2CCSc3ccc(C(=O)NC4CCCC4)cc32)cc1	-22	.	-26	1.2	.	1.3
CSc1cccc(NC(=O)NCc2cccc(CNC(=O)Nc3cccc(SC)c3)c2)c1	-109	.	-34	2.1*	.	1.3
S=C(NCc1ccccc1)NCc1cccc(CNC(=S)NCc2ccccc2)c1	-140	6	6	2.4*	0.9	0.94
COc1ccccc1CNc1ncc(-c2ccccc2)n1C	2	.	-31	0.97	.	1.3
O=c1[nH]c2ccc(S(=O)(=O)N3CCN(c4ccc(F)cc4)CC3)cc2o1	19	.	0	0.81	.	1
C[C@@H](C(=O)Nc1ccc(SC(F)F)cc1)N1C(=O)C2CCCCC2C1=O (some centres not stated)	-10	.	11	1.1	.	0.89
FC(F)(F)c1ccc(NC(=S)NC2CCCCC2)cc1	-167	2	-5	2.7*	1	1
COc1ccc(CNC(=S)Nc2cccc(Cl)c2)cc1	-172	.	17	2.7*	.	0.83
Clc1nc(CN2CCCCC2)nc2sc3c(c12)CCC3	11	-3	12	0.89	1	0.88
CC(NC(=O)Nc1ccc(Cl)cc1)C(c1cccs1)N1CCOCC1 (configuration not stated)	-137	-20	-19	2.4*	1.2	1.2
